This assay relates to Vibrio harveyi BB721 quorum sensing luminescence, 9 h. Description: V. harveyi downstream QS pathway luminescence inhibition – strain BB721 constitutive-on, dry powder, counter-screen for AI-2 quorum sensing inhibitor project, dose response (AID 493104). The procedure, abridged:
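Test system: Vibrio harveyi strain BB721 with quorum sensing constitutively active / Input: bacterial culture at starting OD600 of 0.0005 / Medium: AB (autoinducer bioassay) medium / Incubation: 9 h exposure, 30 °C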
In general terms: A counterscreen serves to expose hits that act by an unwanted route or on another target.

This passage reports AC50 results from PubChem BioAssay AID493104 (Broad Institute, 2011).

Consider `Cc1cccc(NS(=O)(=O)c2ccc(Oc3ccccc3)cc2)n1`, for which the half-maximal activity concentration (AC50) (in general, the midpoint of the concentration-response curve, whichever way the signal moves) is 12.4 µM.
With `C=Cn1c(C(=O)O)ccc1-c1ccc(CC)cc1` the figure was 13.8 µM.
Next, `CCc1ccc(S(=O)(=O)Nc2ccc(Br)cn2)cc1`: 11.9 µM; `O=C1C=C/C(=C/Br)O1`: 6.43 µM; `COc1cc(NC(=O)CN2C(=O)NC(c3ccccc3)(c3ccccc3)C2=O)cc(OC)c1`: 0.919 µM.
